We go through 16 compounds from PubChem BioAssay AID2311 (NMMLSC, 2010).

SMILES strings stand for the structures.

The target in the assay is Regulator of G-protein signaling 19 (Homo sapiens) (UniProt P49795). In words: analogs regulating RGS19 interaction with Gαo – biochemical, SAR compounds, multiplexed bead flow cytometry, SAR follow-up (AID 2311). As to conditions: Bead-bound RGS19 and AF488-Galphao binding; for Ki: measured here: Ki calculated from EC50. Summed up:
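Material – Bead-immobilised biotinylated RGS19 in an RGS bead multiplex · Control set – DMSO wells and RGS-free bead controls · Timing – 30–90 min compound exposure at room temperature · Signal – high-throughput flow cytometry, median green fluorescence of RGS19-coated beads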

Chain of Regulator of G-protein signaling 19 (Homo sapiens) (P49795 whole entry, looked up): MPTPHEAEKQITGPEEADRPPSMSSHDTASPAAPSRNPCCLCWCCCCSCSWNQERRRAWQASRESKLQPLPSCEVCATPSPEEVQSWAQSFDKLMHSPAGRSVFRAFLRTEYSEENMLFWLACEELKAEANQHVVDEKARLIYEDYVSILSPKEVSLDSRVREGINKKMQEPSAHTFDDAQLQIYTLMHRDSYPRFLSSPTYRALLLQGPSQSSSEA

`CC1(C)OC(=O)C(=Cc2ccc(-c3ccc(S(N)(=O)=O)cc3)o2)C(=O)O1`: the Ki was 230 nM. Still for that read-out and setting: the figure for `COc1ccc(C2=CC(=O)C=CC2=O)cc1` is 160 nM.

Take `O=C1C(Cl)=C(N2CCCCC2)C(=O)C(Cl)=C1c1cnc(N2CCCCC2)s1`: the Ki is 80 nM. For the compound `CC(=O)OCCCNc1cc(Sc2nc3ccccc3s2)c2nonc2c1[N+](=O)[O-]`, the inhibitory constant (Ki) is 10 nM.

`CN1CCN(C2=C(Cl)C(=O)C(c3cnc(N4CCCCC4)s3)=C(Cl)C2=O)CC1`: the Ki was 30 nM. Still for that read-out and setting: the figure for `Cc1cccc(N2CCN(C(=O)COc3nsc4nc(C)cc(C)c34)CC2C)c1` (configuration not stated) is 550 nM. The same measure, in the same setting: the figure for `O=C(NCCCN1CCOCC1)c1sc2cc([N+](=O)[O-])ccc2c1Cl` is 460 nM. Take `NS(=O)(=O)c1ccc(N/N=C/c2ccc(O)c(O)c2O)c([N+](=O)[O-])c1`: the EC50 was 109 nM and the Ki was 100 nM. On to `O=C(Cc1csc(N2CCOCC2)n1)N/N=C/c1ccc(O)c(O)c1O`, for which the Ki was 750 nM.

For `Cc1cc(Cl)ccc1N=c1ssnc1Cl`, the Ki was 110 nM. The same measure, in the same setting: the value for `CCOC(=O)c1sc(NC(=O)CSc2nnc(Cc3ccccc3)o2)c(C#N)c1C` was 140 nM; that for `Cc1cccc(N2CCN(C(=O)Cn3sc4nc(C)cc(C)c4c3=O)CC2C)c1` (configuration not stated) was 90 nM; that for `Cc1[nH]n(-c2ccccc2)c(=S)c1C=NCCCN=Cc1c(C)[nH]n(-c2ccccc2)c1=S` was 50 nM. Still for that read-out and setting: the value for `CN=c1scc(C)n1/N=C/c1ccc(O)c(O)c1O` was 200 nM; that for `CCN=c1scc(C)n1/N=C/c1ccc(O)c(O)c1O` was 350 nM; that for `CCC(=O)NC(c1ccc(C)cc1)c1cc([N+](=O)[O-])c2cccnc2c1O` (configuration not stated) was 1160 nM.
